# Measured values: ChEMBL document CHEMBL1146303, “Spirodiketopiperazine-based CCR5 antagonists: Lead optimization from biologically active metabolite” (Bioorg Med Chem Lett, 2007)
# Tests used:
# [1] = biological target: T1, C-C chemokine receptor type 5 (Homo sapiens, UniProt P51681); assay: Displacement of [125I]MIP1-alpha from human CCR5 expressed in CHO cells; type: cell-based
# [2] = biological target: T1, C-C chemokine receptor type 5; assay: Antagonist activity at human CCR5 expressed in CHO cells assessed as inhibition of MIP-1-alpha-stimulated calcium mobilization; type: functional, cell-based
# Summary of the method: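 Cells expressing human CCR5 (hCCR5/CHO) were stimulated with MIP-1α, and the rise in intracellular calcium was measured. Potency is reported as an IC50 for inhibition of the calcium response.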
# [3] = Bioavailability in rat; type: ADME, organism-based; conditions: in vivo
# [4] = test system: Human immunodeficiency virus; assay: Antiviral activity against HIV; type: functional, organism-based; conditions: Human immunodeficiency virus 1
# [5] = test system: Human immunodeficiency virus 1; assay: Anti-infective activity against HIV1 BAL in MAGI CCR5+ cells; type: functional, organism-based; conditions: Human immunodeficiency virus 1, BAL
# [6] = Aqueous solubility at pH 6.8; type: physicochemical
# [7] = biological target: Cytochrome P450 3A4 (Homo sapiens, UniProt P08684); assay: Inhibition of CYP3A4; type: ADME
# Sequence of Cytochrome P450 3A4 (P08684 whole entry): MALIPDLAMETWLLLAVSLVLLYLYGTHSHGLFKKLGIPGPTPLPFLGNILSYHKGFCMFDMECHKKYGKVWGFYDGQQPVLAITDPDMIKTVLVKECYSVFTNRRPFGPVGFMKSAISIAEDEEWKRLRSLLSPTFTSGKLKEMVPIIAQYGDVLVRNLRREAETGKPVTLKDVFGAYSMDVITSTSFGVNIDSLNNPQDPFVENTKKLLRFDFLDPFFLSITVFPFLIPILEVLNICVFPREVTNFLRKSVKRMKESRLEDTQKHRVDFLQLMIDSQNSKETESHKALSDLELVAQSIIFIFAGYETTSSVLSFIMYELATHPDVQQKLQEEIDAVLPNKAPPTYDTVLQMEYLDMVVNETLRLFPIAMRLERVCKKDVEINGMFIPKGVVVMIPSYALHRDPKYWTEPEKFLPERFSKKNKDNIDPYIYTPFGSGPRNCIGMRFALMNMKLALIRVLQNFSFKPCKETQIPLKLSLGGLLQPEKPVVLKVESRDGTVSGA
# T1 sequence (P51681 whole entry): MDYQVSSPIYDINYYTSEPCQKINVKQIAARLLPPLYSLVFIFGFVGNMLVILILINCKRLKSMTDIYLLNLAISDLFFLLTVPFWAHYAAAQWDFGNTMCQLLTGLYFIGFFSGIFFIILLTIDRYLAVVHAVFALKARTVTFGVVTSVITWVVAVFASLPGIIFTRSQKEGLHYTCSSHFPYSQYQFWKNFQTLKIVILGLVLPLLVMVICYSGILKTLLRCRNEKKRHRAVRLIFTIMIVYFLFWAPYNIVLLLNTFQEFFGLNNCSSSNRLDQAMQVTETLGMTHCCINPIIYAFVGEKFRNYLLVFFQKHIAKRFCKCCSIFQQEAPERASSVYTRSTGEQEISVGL
Structure (SMILES),IC50 [1],IC50 [2],bioavailability [3],IC90 [4],IC50 [5],solubility [6],IC50 [4],IC50 [7]
CCCCN1C(=O)[C@@H]([C@@H](O)C(C)C)NC(=O)C12CCN(Cc1ccc(Oc3ccccc3)cc1)CC2,24 nM,210 nM,,,,,,
CCCCN1C(=O)[C@@H]([C@H](O)C(C)C)NC(=O)C12CCN(Cc1ccc(Oc3ccccc3)cc1)CC2.Cl,3.5 nM,33 nM,< 1%,,,,,
CCCCN1C(=O)C(CC(C)(C)O)NC(=O)C12CCN(Cc1ccc(Oc3ccccc3)cc1)CC2 (stereo not drawn),28 nM,79 nM,,,,,,
CCCCN1C(=O)[C@@H](CC(C)C)NC(=O)C12CCN(Cc1ccc(Oc3ccccc3)cc1)CC2,29 nM,130 nM,,,,,,
CCCCN1C(=O)C(CC(C)C)NC(=O)C12CCN(Cc1ccc(Oc3ccccc3)cc1)CC2.Cl (stereo not drawn),8.3 nM,94 nM,1.3%,676 nM,,,,
CCCCN1C(=O)[C@H]([C@H](O)C(C)C)NC(=O)C12CCN(Cc1ccc(Oc3ccccc3)cc1)CC2,68 nM,400 nM,,,,,,
CCCCN1C(=O)[C@H](CC(C)C)NC(=O)C12CCN(Cc1ccc(Oc3ccccc3)cc1)CC2,11 nM,84 nM,,,,,,
CCCCN1C(=O)[C@@H]([C@H](O)C2CCCCC2)NC(=O)C12CCN(Cc1ccc(Oc3ccccc3)cc1)CC2.Cl,,,< 1%,,6 nM,2.7 µg/mL,0.6 nM,
CCCCN1C(=O)[C@H]([C@@H](O)C(C)C)NC(=O)C12CCN(Cc1ccc(Oc3ccccc3)cc1)CC2,53 nM,150 nM,,,,,,
CCCCN1C(=O)C(CC2CCCCC2)NC(=O)C12CCN(Cc1ccc(Oc3ccccc3)cc1)CC2.Cl (stereo not drawn),,28 nM,,,337 nM,< 0.2 µg/mL,31 nM,9300 nM
